Source: PubChem (Broad Institute)
Most compounds without a hit are left out; they make up all but 3.1% or so of the library.
EWS-Fli inh = EWS/Fli-driven NR0B1 reporter inhibitors, primary screen, A673 cells, NR0B1 luciferase, luminescence, MLPCN library | inhibition, % at 12.6 µM | 350,000 compounds, 0.67% hits | viability-normalised;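 active = mean inhibition of at least 50% after viability correction, with every replicate also passing that limit; inconclusive = mean reaches 50% but only one of two replicates passes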;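 note: firefly luciferase signal divided by Alamar Blue viability fluorescence both relative to DMSO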
PGC1a acetyl inh = inhibitors of PGC1a acetylation signal, primary screen, cell-based, U2OS, AlphaScreen, inhibitor mode; AID 651687, 2012; inhibition, % at 15.6 µM; AlphaScreen anti-acetyl-lysine; with virally co-expressed GCN5 acetyltransferase; 350,000 compounds, 0.17% hits;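 active = every replicate shows inhibition of at least 40%; inconclusive = mean inhibition at least 40% but some replicate below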
HIV Env fusion = inhibitors of HIV-1 Env-driven cell-cell fusion, primary screen, HeLa-JRFL effector, CEM21 target cells, luciferase; 360,000 compounds, 1.1% hits; inhibition, % at 12.3 µM; AID 651610, 2012;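 active = mean replicate inhibition score of at least 50 and every replicate individually at or above 50; inconclusive = only one of the two criteria met; inactive = mean below 50 and not all replicates reaching 50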
PAX8 reporter = inhibitors of PAX8-driven TPO luciferase reporter, primary screen, RMG-I cells, single concentration. SteadyGlo, 24 h. inhibition, % at 12.6 µM. 360,000 compounds, 1.2% hits. AID 652154, 2013;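 active = mean replicate inhibition at least 60% with every replicate also reaching 60%; inconclusive = only one of the two criteria is met; inactive = mean below 60% and not all replicates reaching 60%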;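 note: luciferase light reporting Pax8 driven TPO promoter activity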
FGF22 binding = binders of human FGF22 protein, primary screen, FGF22 synaptogenesis inhibitor project, biophysical, thermal shift, single point; recombinant FGF22 thermal shift, SYPRO orange fluorescence; percent of sucrose octasulfate shift, DMSO zero; activity (Tm shift, normalised), % at 9.99 µM; 340,000 compounds, 1.5% hits;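 active = mean Tm shift, scaled 0 neutral to 100 positive control, at about 1.3% or above, every replicate too, limit read from the data; inconclusive = no clear call, values can overlap the other calls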
Target sequence (Q9HCT0 whole entry, looked up): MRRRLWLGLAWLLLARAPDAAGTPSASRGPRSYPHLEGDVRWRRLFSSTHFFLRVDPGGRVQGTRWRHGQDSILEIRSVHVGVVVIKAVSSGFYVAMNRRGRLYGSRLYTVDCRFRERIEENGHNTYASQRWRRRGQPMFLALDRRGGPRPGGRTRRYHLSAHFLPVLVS
FN deposit inh = inhibitors of fibronectin matrix deposition, primary screen, AH1F cells, Alexa488-fibronectin fluorescence, plate reader; inhibition, % at 12.6 µM; AH1F fibroblasts, overnight; 350,000 compounds, 0.086% hits;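 active = mean inhibition across replicates of 30% or more, regardless of how many single replicates reach that level; inconclusive = mean under 30% yet at least half of replicates reach 30%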
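Material: AH1F fibroblasts assembling fluorescent fibronectin matrix; amount: 10000 AH1F cells/well; medium: DMEM, 2% serum; reagent: Alexa488-fibronectin, 24 nM final in well; dosing: single compound dose, delivered by pin transfer; incubation: 1 h adhesion, overnight exposure; detection: fluorescence after three HBSS washes, excitation 485 nm, emission 525 nm; measure: fibronectin deposition inhibition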
Numbers stand for hits; - = inactive; ? = inconclusive; . = no result shown; [ ] = dose if it differs, or a comment.

SMILES	EWS-Fli inh	PGC1a acetyl inh	HIV Env fusion	PAX8 reporter	FGF22 binding	FN deposit inh
C[C@@H]1CN([C@H](C)CO)C(=O)Cc2cc(NC(=O)Cn3cnnn3)ccc2O[C@H]1CN(C)S(=O)(=O)c1ccccc1	-	-	-	-	-	.
O=S(=O)(c1ccc(F)cc1)N(CCO)CC(O)Cn1c2ccccc2c2ccccc21 (stereo unspecified)	.	-	66	.	.	.
CC1CN(C(=O)C(C)N2CCN(c3cccc(Cl)c3)CC2)CC(C)O1 (stereo unspecified)	-	-	-	-	-	-
Nc1nc(SCc2ccc(Br)cc2)c2ncn(C3OC(CO)C(O)C3O)c2n1 (stereo unspecified)	-	-	-	-	44	-
CCOC(=O)CSc1ccc(C(=O)NCCN2CCOCC2)cc1[N+](=O)[O-]	-	-	-	-	-	-
CCOC(=O)[C@H]1[C@H]2COc3ccc(Br)cc3[C@@H]2N2C(=O)c3ccc(C)cc3NC(=O)[C@@]12C	-	.	-	-	-	-
O=C1CN(Cc2ccc(F)cc2)C[C@@H]2[C@@H](c3ccc(Br)cc3)[C@H](CO)N12	-	-	.	-	.	.
Cc1nn(-c2ccccc2)c(C)c1/C=N/NC(=O)c1cc(-c2ccc(Br)s2)[nH]n1	.	.	-	-	.	-
Cc1noc(C)c1S(=O)(=O)Nc1ccc2c(c1)C(=O)N([C@@H](C)CO)C[C@@H](C)[C@H](CN(C)Cc1ccc(Cl)c(Cl)c1)O2	-	-	-	.	-	.
COc1ccc2c3c(n(C)c2c1)[C@@H](CO)N(C(=O)C1CCOCC1)CC31CN(C)C1	-	-	.	.	-	-
COc1ccc(-n2nc([N+](=O)[O-])c(=NCCc3ccccc3)n2O)cc1	-	.	.	94	-	-
COCC(=O)Nc1ccc2c(c1)[C@H]1C[C@@H](CC(=O)NCc3ccncc3)O[C@H](CO)[C@H]1O2	-	-	.	.	-	-
Cc1ccc(Cn2ccsc2=NC(=O)CCl)cc1	-	-	?	114.1	-	-
C[C@@H]1CCCCO[C@H](CN(C)S(=O)(=O)c2ccccc2)[C@H](C)CN([C@@H](C)CO)C(=O)c2cc(NS(=O)(=O)c3ccc(Cl)cc3)ccc2O1	-	-	-	81	-	-
CC(CCc1ccccc1)NC(=O)c1ccccc1 (stereo unspecified)	.	-	.	.	.	.
COc1ccccc1NC(=O)/C=C1\SCC(=O)N1C	-	93.4	-	-	-	-
Cn1cc(CNCc2cnc3ccccn23)c(-c2ccc(Oc3ccccc3)cc2)n1	-	.	-	-	43.8	-
CC(=O)c1sc2nc(CSc3nncn3C)[nH]c(=O)c2c1C	-	.	-	-	43.8	-
Cc1ccc(-c2nc(-c3ccccc3)no2)c(Cl)c1	84	-	-	-	-	-
C[C@H](CO)N1C[C@H](C)[C@H](CN(C)Cc2ccc(Cl)c(Cl)c2)Oc2ccc(NC(=O)CCCN(C)C)cc2C1=O	70.2	-	-	-	-	-
CC1=Cc2ccccc2C(C#N)N1C(=O)c1ccccc1 (stereo unspecified)	-	-	-	-	44	-
COc1cccc(S(=O)(=O)N2CC3(CN(C(=O)Nc4ccc(F)cc4)[C@H](CO)c4[nH]c5cc(OC)ccc5c43)C2)c1	-	-	.	.	-	.
CCCOc1ccc(C(F)(F)F)cc1NC(=O)CCc1c(C)noc1C	-	-	98	-	-	-
OC[C@H]1O[C@@H](n2cnc3c(NC4CCCC4)nc(Cl)nc32)[C@H](O)[C@@H]1O	-	-	-	-	-	-
O=C(NC(=S)NCc1ccc(Cl)cc1Cl)c1ccco1	-	.	-	-	43.3	-
SMILES	EWS-Fli inh	PGC1a acetyl inh	HIV Env fusion	PAX8 reporter	FGF22 binding	FN deposit inh
COc1cccc(NS(=O)(=O)c2cc3[nH]c(=O)c(=O)[nH]c3cc2C)c1	-	-	-	-	-	-
CCOC(=O)Cc1cnc(NC(=O)CSc2nc(C)cc(C)n2)s1	-	.	-	-	44	-
Cc1ccc(S(=O)(=O)Nc2ccc3c(c2)C(=O)N([C@@H](C)CO)C[C@@H](C)[C@@H](CN(C)S(=O)(=O)c2ccc(C)cc2)OCCCC[C@@H](C)O3)cc1	-	-	-	66	-	-
CCCN(C)C[C@H]1OCCCC[C@H](C)Oc2ccc(NS(=O)(=O)c3c(C)noc3C)cc2C(=O)N([C@@H](C)CO)C[C@@H]1C	-	-	-	-	-	.
COn1c(SCC(N)=O)nc2ccccc2c1=O	.	-	.	.	.	.
C[C@@H]1CN([C@H](C)CO)C(=O)Cc2cc(NS(=O)(=O)c3cccs3)ccc2O[C@H]1CN(C)S(=O)(=O)c1cccs1	-	-	-	-	.	.
COCC(=O)N(C)C[C@@H]1Oc2cc(C#CCC3CCCC3)ccc2S(=O)(=O)N([C@@H](C)CO)C[C@H]1C	-	-	-	71	-	.
COc1cc(/C=N/NC(=O)c2cccc([N+](=O)[O-])c2)ccc1OC(=O)c1ccco1	-	-	-	-	43	-
Cn1nnnc1Sc1ncnc2scc(-c3ccc(F)cc3)c12	.	-	83	108	.	.
CS(=O)(=O)N1CC2(C1)[C@@H](c1ccccc1)[C@@H](CO)N2Cc1ccccn1	-	-	.	-	-	.
Cc1ccc(C(=O)OCc2c(C)noc2C)cc1NC(=O)c1ccco1	-	-	-	-	44	.
Cc1noc(C)c1S(=O)(=O)N(C)C[C@H]1Oc2ccc(NC(=O)CCCN(C)C)cc2C(=O)N([C@H](C)CO)C[C@H]1C	-	-	-	.	-	.
CCS(=O)(=O)Nc1ccc2c(c1)C(=O)N(C)C[C@@H](OC)[C@@H](C)CN(C)[C@@H](C)CO2	-	-	-	.	-	-
COCC(C)n1c(C)cc(C(=O)COC(=O)c2cccn2C)c1C (stereo unspecified)	61.5	-	-	-	-	-
C=CCN(C(=O)c1csnn1)C(C(=O)NC1CCCCC1)c1ccc(C)cc1 (stereo unspecified)	-	-	-	-	-	-
C[C@H]1CCCCO[C@H](CN(C)C(=O)Nc2cccc3ccccc23)[C@@H](C)CN([C@@H](C)CO)C(=O)c2cc(NC(=O)NC3CCCCC3)ccc2O1	-	-	61.4[16.7 µM]	67.0	-	-
O=C(C[C@@H]1C[C@@H]2c3cc(NC(=O)Nc4ccccc4)ccc3O[C@@H]2[C@H](CO)O1)NC1CCCCC1	-	-	-	-	-	-
CO[C@@H]1CN(C)C(=O)c2ccc(NC(=O)C3CC3)cc2OC[C@@H](C)N(C(=O)c2cccnc2)C[C@@H]1C	-	-	.	-	-	-
